Assay results as given in ChEMBL document CHEMBL3098030, “Explorations of substituted urea functionality for the discovery of new activators of the heme-regulated inhibitor kinase” (J Med Chem, 2013).
The source made the active and inactive calls. The rule behind the calls is not given here.

Columns and labels:
[1] = molecular target: Eukaryotic translation initiation factor 2-alpha kinase 1 (Homo sapiens) (UniProt Q9BQI3); experiment: Activation of HRI in human CRL2813 cells assessed as increase in CHOP protein expression at 10 uM after 6 hrs by Western blotting analysis; type: cell-based
Method in brief: (§1)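 CRL-2813 melanoma cells grown in serum-containing medium without antibiotics to 70% confluence, treated 6 h (10 μM for CHOP/cyclin D1), lysed in M-PER on ice 30 min, protein by BCA. Equal protein on SDS-PAGE, probed with anti-pS51-eIF2α rabbit mAb, anti-total eIF2α mouse mAb, anti-CHOP, anti-cyclin D1, anti-actin. Three independent experiments.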

[2] = Selectivity ratio of IC50 for mouse NIH/3T3 cells to IC50 for human CRL2813 cells; type: ADME, cell-based; conditions: NIH/3T3 cells and CRL2813 cells, read-out: Ratio IC50
[3] = molecular target: Eukaryotic translation initiation factor 2-alpha kinase 1 (Homo sapiens) (UniProt Q9BQI3); experiment: Activation of HRI in human CRL2813 cells assessed as reduction in cyclin D1 protein expression at 10 uM after 6 hrs by Western blotting analysis; type: cell-based; method in brief: as §1
[4] = molecular target: Eukaryotic translation initiation factor 2-alpha kinase 1 (Homo sapiens) (UniProt Q9BQI3); experiment: Activation of HRI in human CRL2813 cells assessed as eIF2alpha phosphorylation after 6 hrs by Western blotting analysis; type: cell-based; method in brief: as §1
[5] = molecular target: Eukaryotic translation initiation factor 2-alpha kinase 1 (Homo sapiens) (UniProt Q9BQI3); experiment: Activation of HRI in human CRL-2813-pBISA-DL(ATF-4) reporter cells assessed as eIF2alpha phosphorylation after 10 hrs by dual-luciferase reporter gene assay in presence of siRNA relative to control
Method in brief: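 CRL-2813-pBISA-DL(ATF-4) reporter cells transiently transfected (Lipofectamine 2000) with HRI-targeting or non-targeting siRNA for 48 h, then treated with compounds or DMSO for 10 h. Firefly/renilla ratio by dual luciferase assay, normalized to vehicle. Triplicate, three independent experiments; mean±S.E.M.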

[6] = molecular target: Eukaryotic translation initiation factor 2-alpha kinase 1 (Homo sapiens) (UniProt Q9BQI3); experiment: Activation of HRI in human CRL2813 cells assessed as reduction in cyclin D1 mRNA expression at 7.5 to 15 uM after 6 hrs by RT-PCR analysis; type: cell-based
Method in brief: (§2)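 CRL-2813 cells incubated with 7.5 or 15 μM compound for 6 h; CHOP and cyclin D1 mRNA measured by real-time PCR. Each run in triplicate, mean of three independent experiments ±S.E.M.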

MCF7 [7] = experiment: Antiproliferative activity against human MCF7 cells after 5 days by SRB assay in presence of HRI-targeting siRNA; type: functional, cell-based; conditions: MCF7, 120 h
[8] = molecular target: Eukaryotic translation initiation factor 2-alpha kinase 1 (Homo sapiens) (UniProt Q9BQI3); experiment: Activation of HRI in human CRL-2813-pBISA-DL(ATF-4) reporter cells assessed as concentration required to obtain F-luciferase expression/R-luciferase expression ratio 3
Method in brief: (§3)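 Stably transfected CRL-2813-pBISA-DL(ATF-4) reporter cells treated with compounds in dose-response; firefly and renilla luciferases read by dual glow luciferase kit. Activity = firefly/renilla (F/R) ratio normalized to DMSO-treated wells (set at 1). Triplicate points fitted to logistic sigmoidal model by nonlinear least squares; C3X = concentration giving F/R = 3, Emax = maximal F/R.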

[9] = Ratio of IC50 for human CRL2813 cells after 3 days by SRB assay in presence of HRI-targeting siRNA to IC50 for human CRL2813 cells after 3 days by SRB assay in presence of non-targeting siRNA
[10] = Cytotoxicity against human CRL2813 cells after 5 days by SRB assay; type: functional, cell-based; conditions: CRL2813, 120 h
Method in brief: (§4)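 CRL-2813 melanoma or NIH/3T3 fibroblasts seeded in 96-well plates, exposed 5 days to 0.5–20 μM compound; fixed in cold 10% TCA, bound sulforhodamine B measured. % growth = 100×(T−T0)/(C−T0). IC50 derived; triplicate, three independent experiments.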

NIH3T3 = experiment: Cytotoxicity against mouse NIH/3T3 cells after 5 days by SRB assay; type: cell-based; conditions: NIH3T3, 120 h; method in brief: as §4
[11] = Antiproliferative activity against human CRL2813 cells after 5 days by SRB assay in presence of non-targeting siRNA; type: functional, cell-based; conditions: CRL2813, 120 h
[12] = molecular target: Eukaryotic translation initiation factor 2-alpha kinase 1 (Homo sapiens) (UniProt Q9BQI3); experiment: Activation of HRI in human CRL-2813-pBISA-DL(ATF-4) reporter cells assessed as reduction of ternary complex at 30 uM by dual-luciferase reporter gene assay relative to control; method in brief: as §3
[13] = Antiproliferative activity against human CRL2813 cells after 5 days by SRB assay in presence of HRI-targeting siRNA; type: functional, cell-based; conditions: CRL2813, 120 h
MCF7 [14] = experiment: Antiproliferative activity against human MCF7 cells after 5 days by SRB assay in presence of non-targeting siRNA; type: functional, cell-based; conditions: MCF7, 120 h
[15] = molecular target: Eukaryotic translation initiation factor 2-alpha kinase 1 (Homo sapiens) (UniProt Q9BQI3); experiment: Activation of HRI in human CRL2813 cells assessed as increase in CHOP mRNA expression at 7.5 to 15 uM after 6 hrs by RT-PCR analysis; type: cell-based; method in brief: as §2
[16] = molecular target: Eukaryotic translation initiation factor 2-alpha kinase 1 (Homo sapiens) (UniProt Q9BQI3); experiment: Activation of HRI in human CRL-2813-pBISA-DL(ATF-4) reporter cells assessed as eIF2alpha phosphorylation after 8 to 32 hrs by dual-luciferase reporter gene assay
Method in brief: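 Reporter CRL-2813-pBISA-DL(ATF-4) cells incubated with compounds for 8, 16 or 32 h. Firefly/renilla luciferase ratio measured by dual luciferase assay and normalized to vehicle-treated cells.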

[17] = Antiproliferative activity against human CRL2813 cells after 3 days by SRB assay in presence of non-targeting siRNA; type: functional, cell-based; conditions: CRL2813, 72 h
Method in brief: (§5)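 CRL-2813 cells transiently transfected (Lipofectamine 2000) with HRI-targeting or non-targeting siRNA, then treated with compound dose range; proliferation by SRB after 3 days. IC50 calculated per siRNA condition; ratio is HRI-siRNA over non-targeting IC50. Triplicate, three independent experiments; mean±S.E.M.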

[18] = Ratio of IC50 for human CRL2813 cells after 3 days by SRB assay in presence of HRI-targeting siRNA to IC50 for human CRL2813 cells after 3 days by SRB assay in presence of non-targeting siRNA; type: functional; method in brief: as §5
[19] = Antiproliferative activity against human CRL2813 cells after 3 days by SRB assay in presence of HRI-targeting siRNA; type: functional, cell-based; conditions: CRL2813, 72 h; method in brief: as §5

Chain of Eukaryotic translation initiation factor 2-alpha kinase 1 (Homo sapiens) (Q9BQI3 whole entry): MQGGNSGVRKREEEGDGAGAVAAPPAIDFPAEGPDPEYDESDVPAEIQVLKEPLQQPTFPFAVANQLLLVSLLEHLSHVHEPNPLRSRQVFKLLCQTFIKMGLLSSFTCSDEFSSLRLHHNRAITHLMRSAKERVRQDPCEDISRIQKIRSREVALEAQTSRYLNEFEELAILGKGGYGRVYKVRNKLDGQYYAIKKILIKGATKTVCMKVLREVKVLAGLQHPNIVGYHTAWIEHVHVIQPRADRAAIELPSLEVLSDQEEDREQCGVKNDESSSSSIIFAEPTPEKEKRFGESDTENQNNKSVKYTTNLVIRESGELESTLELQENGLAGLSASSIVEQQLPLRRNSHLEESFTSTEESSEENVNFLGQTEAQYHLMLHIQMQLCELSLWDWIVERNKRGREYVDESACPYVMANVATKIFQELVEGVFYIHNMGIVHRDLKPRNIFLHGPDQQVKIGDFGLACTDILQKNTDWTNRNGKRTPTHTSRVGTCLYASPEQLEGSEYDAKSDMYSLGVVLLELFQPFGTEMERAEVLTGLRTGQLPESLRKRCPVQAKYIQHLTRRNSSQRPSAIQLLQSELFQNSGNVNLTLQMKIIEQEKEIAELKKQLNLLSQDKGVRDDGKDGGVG

Compound: O=C(Nc1ccc(OC(F)(F)F)cc1)N[C@H]1CC[C@H](Oc2ccc(F)cc2)CC1
- Activity [1]: Active
- selectivity ratio [2]: 5
- Activity [3]: Active
- Activity [4]: Active
- Activity [5]: inactive
- Activity [6]: Active
- IC50 (MCF7 [7]): 30 µM
- Activity [8]: 0.7 µM
- Ratio IC50 [9]: 1.7
- IC50 [10]: 2.7 µM
- IC50 (NIH3T3): 13.6 µM
- IC50 [11]: 3.3 µM
- Ratio [12]: 15.3
- IC50 [13]: 7.4 µM
- IC50 (MCF7 [14]): 9.2 µM
- Activity [15]: Active

Compound: O=C(Nc1cccc(C(F)(F)F)c1)N[C@H]1CC[C@H](Oc2ccccc2F)CC1
- Activity [16]: Active
- Activity [8]: 3.2 µM
- IC50 [10]: 2.45 µM
- IC50 [17]: 2.8 µM
- Ratio IC50 [18]: 7
- IC50 [19]: 21.9 µM
- Ratio [12]: 7.98

Compound: O=C(Nc1ccc([N+](=O)[O-])cc1)N[C@H]1CC[C@H](Oc2ccc(F)cc2)CC1
- Activity [1]: Active
- Activity [3]: Active
- Activity [4]: Active
- Activity [5]: inactive
- Activity [6]: Active
- IC50 (MCF7 [7]): > 30 µM
- Activity [8]: 6.7 µM
- Ratio IC50 [9]: 1.7
- IC50 [10]: 2.3 µM
- IC50 [11]: 5.2 µM
- Ratio [12]: 9
- IC50 [13]: 12.2 µM
- IC50 (MCF7 [14]): 9.8 µM
- Activity [15]: Active

Compound: O=C(Nc1cccc(C(F)(F)F)c1)N[C@H]1CC[C@H](Oc2cccc(F)c2)CC1
- Activity [16]: Active
- Activity [8]: 2.6 µM
- IC50 [10]: 2.4 µM
- IC50 [17]: 4.3 µM
- Ratio IC50 [18]: 7
- IC50 [19]: 29.9 µM
- Ratio [12]: 7.23

Compound: O=C(Nc1ccc(C(F)(F)F)cc1)N[C@H]1CC[C@H](Oc2ccc(F)cc2)CC1
- Activity [1]: Active
- Activity [3]: Active
- Activity [4]: Active
- Activity [5]: inactive
- Activity [6]: Active
- IC50 (MCF7 [7]): 29.5 µM
- Activity [8]: 1.6 µM
- Ratio IC50 [9]: 1.7
- IC50 [10]: 2.8 µM
- IC50 [11]: 3.1 µM
- Ratio [12]: 14
- IC50 [13]: 6.5 µM
- IC50 (MCF7 [14]): 8.4 µM
- Activity [15]: Active

Compound: O=C(Nc1cccc(C(F)(F)F)c1)N[C@H]1CC[C@@H](Oc2ccc(F)cc2)CC1
- Activity [1]: Active
- Activity [3]: Active
- Activity [4]: Active
- Activity [5]: inactive
- Activity [6]: Active
- IC50 (MCF7 [7]): > 30 µM
- Activity [8]: 4.5 µM
- Ratio IC50 [9]: 1.7
- IC50 [10]: 2.6 µM
- IC50 [11]: 6 µM
- IC50 [17]: 6 µM
- IC50 [19]: 10.4 µM
- Ratio [12]: 11.8
- IC50 [13]: 10.4 µM
- IC50 (MCF7 [14]): 11.3 µM
- Activity [15]: Active
